Experimental data from ChEMBL document CHEMBL2331495, “Novel pyrazole derivatives as neutral CB₁ antagonists with significant activity towards food intake” (Eur J Med Chem, 2013).
Activity calls are given as the source filed them. The calls are words filed in the database; no cut-off is given here.

How the values were obtained:
[1] = biological target: Cannabinoid receptor 1 (Mus musculus) (UniProt P47746); experiment: Neutral antagonist activity at CB1 receptor in mouse N1E-115 cells assessed as inhibition of WIN 55,212-2-induced ERK1/2 phosphorylation at 125 to 500 nM treated 5 mins prior to WIN 55,212-2 challenge by Western blot analysis; format: cell-based
Sequence of Cannabinoid receptor 1 (Mus musculus) (P47746 whole entry): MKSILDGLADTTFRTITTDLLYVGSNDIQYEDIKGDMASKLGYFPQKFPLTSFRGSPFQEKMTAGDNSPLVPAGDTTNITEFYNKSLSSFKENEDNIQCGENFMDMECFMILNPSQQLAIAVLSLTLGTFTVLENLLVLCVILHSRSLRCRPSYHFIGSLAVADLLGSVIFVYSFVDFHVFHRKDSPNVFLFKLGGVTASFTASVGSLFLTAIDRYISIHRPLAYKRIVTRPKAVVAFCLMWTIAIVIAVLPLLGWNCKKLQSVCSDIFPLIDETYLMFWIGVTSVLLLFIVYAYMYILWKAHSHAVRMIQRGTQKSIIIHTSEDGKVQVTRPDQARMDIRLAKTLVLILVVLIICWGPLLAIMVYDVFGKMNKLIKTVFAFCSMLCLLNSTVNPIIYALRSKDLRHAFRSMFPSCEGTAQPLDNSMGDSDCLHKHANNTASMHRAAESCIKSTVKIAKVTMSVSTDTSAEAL
Outline: (§1)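 N1E-115 cells were pretreated for 5 min with compound (0.1-1.0 μM; dissolved in D-PBS with 1% DMSO), then exposed for 10 min to WIN55,212-2 (25 nM). Lysates (40 µg total protein) were western blotted for P-ERK 1/2 and expressed as percentage of vehicle. Five independent experiments; one-way ANOVA.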

[2] = species on record: Mus musculus; experiment: Selectivity ratio of Ki for CB1 receptor in CD1 mouse brain membrane without cerebellum to Ki for CB2 receptor in CD1 mouse spleen membrane; format: cell membranes
[3] = biological target: Cannabinoid receptor 1 (Homo sapiens) (UniProt P21554); experiment: Intrinsic activity at human recombinant CB1 receptor transfected in CHO cells assessed as effect on [35S]GTPgammaS binding up to 0.1 uM after 1 hr by liquid scintillation spectrometry; format: functional, cell-based
Sequence of Cannabinoid receptor 1 (Homo sapiens) (P21554 whole entry): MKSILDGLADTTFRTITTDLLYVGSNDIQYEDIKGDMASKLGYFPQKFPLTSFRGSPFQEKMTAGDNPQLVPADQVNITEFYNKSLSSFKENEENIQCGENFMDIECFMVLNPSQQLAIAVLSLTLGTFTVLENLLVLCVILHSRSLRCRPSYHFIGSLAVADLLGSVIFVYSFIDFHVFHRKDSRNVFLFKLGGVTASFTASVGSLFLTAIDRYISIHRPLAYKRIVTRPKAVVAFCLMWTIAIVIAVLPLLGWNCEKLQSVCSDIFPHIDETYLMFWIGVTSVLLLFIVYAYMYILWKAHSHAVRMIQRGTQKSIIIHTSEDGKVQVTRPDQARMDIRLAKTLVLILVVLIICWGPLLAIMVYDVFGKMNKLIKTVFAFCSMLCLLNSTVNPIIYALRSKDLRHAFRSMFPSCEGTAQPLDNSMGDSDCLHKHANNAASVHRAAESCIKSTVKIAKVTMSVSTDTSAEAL
Outline: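 […] used CHO cells expressing human recombinant CB1, incubated with [³⁵S]GTPγS and a range of compound concentrations alone for 1 h at 37 °C. The reaction was stopped with ice-cold Tris/BSA, filtered on glass-fibre filters and read by liquid scintillation spectrometry. Data are percentage stimulation over basal, mean ± SEM of five experiments.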

[4] = biological target: Cannabinoid receptor 1 (Mus musculus) (UniProt P47746); experiment: Neutral antagonist activity at CB1 receptor in albino CD1 mouse vas deferens assessed as rightward shift in WIN 55,212-2 concentration response curve for electrically evoked contractions at 0.1 to 10 uM treated 20 mins before first addition of WIN 55,212-2
Outline: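 Vas deferens from male albino CD1 mice, electrically stimulated as for twitch studies, in Krebs-Henseleit at 37 °C. Compound at a fixed concentration (0.1, 1 or 10 μM; DMSO ≤0.1%) was added 20 min before cumulative WIN 55,212-2. Inhibition of twitches was expressed as percentage of the pre-WIN amplitude; mean ± SEM.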

[5] = biological target: Cannabinoid receptor 2 (Mus musculus, UniProt P47936); experiment: Displacement of [3H]CP55940 from CB2 receptor in CD1 mouse spleen membrane by liquid scintillation counting analysis; format: cell membranes
Sequence of Cannabinoid receptor 2 (P47936 whole entry): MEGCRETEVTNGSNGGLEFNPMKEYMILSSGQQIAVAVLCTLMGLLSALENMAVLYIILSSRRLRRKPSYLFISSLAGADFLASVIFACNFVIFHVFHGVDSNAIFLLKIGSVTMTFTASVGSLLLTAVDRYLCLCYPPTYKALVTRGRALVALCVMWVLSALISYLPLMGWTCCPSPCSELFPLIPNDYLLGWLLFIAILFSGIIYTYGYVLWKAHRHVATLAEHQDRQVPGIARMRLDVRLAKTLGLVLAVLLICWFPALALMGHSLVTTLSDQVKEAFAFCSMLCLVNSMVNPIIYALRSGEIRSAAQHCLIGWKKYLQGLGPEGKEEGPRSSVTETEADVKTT

[6] = tested on: Mus musculus; experiment: Reduction of food intake in fasted C57Bl6/J mouse at 10 to 20 mg/kg, ip administered 15 mins prior to food presentation measured after 1 to 3 hrs; format: functional, organism-based
Outline: (§2)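 Male-unspecified C57Bl6/J mice (20-25 g) were housed singly on a reverse light-dark cycle and fasted 18 h. Compounds in saline with 2.5% Tween 80 and 2.5% ethanol, or vehicle, were given ip; food was presented 15 min later. Intake was recorded over 3 h. Mean ± SEM; two-way ANOVA with Bonferroni test.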

[7] = biological target: Cannabinoid receptor 1 (Mus musculus, UniProt P47746); experiment: Displacement of [3H]CP55940 from CB1 receptor in CD1 mouse brain membrane without cerebellum by liquid scintillation counting analysis; format: cell membranes
Sequence of Cannabinoid receptor 1 (P47746 whole entry): as the sequence (P47746 whole entry) above

[8] = biological target: Cannabinoid receptor 1 (Mus musculus) (UniProt P47746); experiment: Agonist activity at CB1 receptor in mouse N1E-115 cells assessed as increase in ERK1/2 phosphorylation after 10 mins by Western blot analysis; format: cell-based
Outline: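 N1E-115 cells were grown in high-glucose DMEM with 10% FBS at 37 °C, 5% CO2. They were exposed for 10 min to compounds in D-PBS with 1% DMSO, then lysed at 4 °C. P-ERK 1/2 was measured by western blot at 40 µg total protein and expressed as percentage of vehicle. Five independent experiments; one-way ANOVA.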

[9] = biological target: Cannabinoid receptor 1 (Mus musculus) (UniProt P47746); experiment: Intrinsic activity at CB1 receptor in albino CD1 mouse vas deferens assessed as increase in amplitude of electrically evoked contractions at 0.1 to 100 uM
Outline: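 Vas deferens from male albino CD1 mice (30-40 g) was held at 0.5 g tension in Krebs-Henseleit at 37 °C, gassed with 95% O2/5% CO2. Twitches were evoked by 0.5-s trains of three 0.5-ms pulses at 110% maximal voltage, 0.1 Hz. Compounds (DMSO ≤0.1%) were added once responses were reproducible. Contraction amplitude was compared with control; mean ± SEM, n=5; ANOVA with Bonferroni test.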

[10] = biological target: Cannabinoid receptor 1 (Mus musculus) (UniProt P47746); experiment: Neutral antagonist activity at CB1 receptor in mouse N1E-115 cells assessed as inhibition of WIN 55,212-2-induced ERK1/2 phosphorylation at 1 uM treated 5 mins prior to WIN 55,212-2 challenge by Western blot analysis; format: cell-based; outline: as §1
[11] = tested on: Mus musculus; experiment: Reduction of food intake in fasted C57Bl6/J mouse at 10 to 20 mg/kg, ip administered 15 mins prior to food presentation measured for 2 hrs; format: functional, organism-based
Outline: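 C57Bl6/J mice (20-25 g), housed singly on a reverse light-dark cycle and fasted 18 h. Dosed ip at 10 and 20 mg/kg in saline with Tween 80 and ethanol (each 2.5 wt%). Weighed food presented 15 min later; intake followed over 3 h. Mean ± SEM; two-way ANOVA with Bonferroni post hoc versus vehicle.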

[12] = tested on: Mus musculus; experiment: Reduction of food intake in fasted C57Bl6/J mouse at 10 to 20 mg/kg, ip administered 15 mins prior to food presentation measured after 2 to 3 hrs; format: functional, organism-based; outline: as §2
[13] = tested on: Mus musculus; experiment: Toxicity in C57Bl6/J mouse assessed as observable adverse events at 20 mg/kg, ip; format: organism-based; parameters: dose 20 mg/kg, route intraperitoneal; conditions: in vivo
[14] = tested on: Mus musculus; experiment: Increase in food intake in fasted C57Bl6/J mouse at 3 to 10 mg/kg, ip administered 15 mins prior to food presentation measured after 3 hrs; format: functional, organism-based
[15] = tested on: Mus musculus; experiment: Toxicity in C57Bl6/J mouse assessed as mortality at 20 mg/kg, ip; format: organism-based; parameters: dose 20 mg/kg, route intraperitoneal; conditions: in vivo
Outline: (§3)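 Fasted C57Bl6/J mice from the food-intake test were given 20 mg/kg ip in saline with Tween 80 and ethanol (each 2.5 wt%).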

[16] = tested on: Mus musculus; experiment: Toxicity in C57Bl6/J mouse assessed as locomotion blockage at 20 mg/kg, ip; format: organism-based; parameters: dose 20 mg/kg, route intraperitoneal; conditions: in vivo; outline: as §3
[17] = tested on: Mus musculus; experiment: Reduction of food intake in fasted C57Bl6/J mouse at 3 to 10 mg/kg, ip administered 15 mins prior to food presentation measured after 1 hr; format: functional, organism-based; outline: as §2
[18] = biological target: Cannabinoid receptor 1 (Mus musculus) (UniProt P47746); conditions: N1E-115, 1 uM

| SMILES | inhibition [1] | Ratio Ki [2] | Intrinsic activity [3] | Activity [4] | Ki [5] | Ki [7] | Activity [8] | Intrinsic activity [9] | inhibition [10] | Activity [6] | Activity [11] | Activity [12] | Activity [13] | Activity [14] | Activity [15] | Activity [16] | Activity [17] | inhibition [18] |
| --- | --- | --- | --- | --- | --- | --- | --- | --- | --- | --- | --- | --- | --- | --- | --- | --- | --- | --- |
| Cc1c(C(O)CC2CCCCC2)nn(-c2ccc(Cl)cc2Cl)c1-c1ccc(Cl)cc1 (racemic) |  |  | inactive | Active | 4.2 µM |  | inactive | inactive | Active | Active |  |  |  |  |  |  |  |  |
| Cc1c(C(NN2CCCCC2)C(F)(F)F)nn(-c2ccc(Cl)cc2Cl)c1-c1ccc(Cl)cc1 (racemic) |  | < 0.057 |  | Active | > 5 µM | 0.287 µM | inactive | inactive | Active |  |  |  |  |  |  |  |  |  |
| Cc1c(/C=C/C2CCCCC2)nn(-c2ccc(Cl)cc2Cl)c1-c1ccc(Cl)cc1 | Active | 0.003 |  | Active | 3.8 µM | 0.0112 µM | inactive | inactive |  |  | Active |  |  |  |  |  |  |  |
| Cc1c(C(=O)NN2CCCCC2)nn(-c2ccc(Cl)cc2Cl)c1-c1ccc(Cl)cc1 [RIMONABANT] |  |  |  |  |  |  | inactive |  |  |  |  |  |  | Active | Toxic | Toxic | Active | Active |

Second part, led by results:

| inhibition [1] | Ratio Ki [2] | Intrinsic activity [3] | Activity [4] | Ki [5] | Ki [7] | Activity [8] | Intrinsic activity [9] | inhibition [10] | SMILES | Activity [6] | Activity [11] | Activity [12] | Activity [13] | Activity [14] | Activity [15] | Activity [16] | Activity [17] | inhibition [18] |
| --- | --- | --- | --- | --- | --- | --- | --- | --- | --- | --- | --- | --- | --- | --- | --- | --- | --- | --- |
| Active | 0.021 | inactive | Active | 2.23 µM | 0.0461 µM | inactive |  |  | Cc1c(C(=O)CC2CCCCC2)nn(-c2ccc(Cl)cc2Cl)c1-c1ccc(Cl)cc1 | Active |  |  |  |  |  |  |  |  |
|  | 0.103 |  | Active | 4 µM | 0.412 µM |  | inactive |  | Cc1c(/C(F)=C\C2CCCCC2)nn(-c2ccc(Cl)cc2Cl)c1-c1ccc(Cl)cc1 |  |  |  |  |  |  |  |  |  |
| Active | 0.013 | inactive | Active | 1.95 µM | 0.0258 µM | inactive | inactive |  | Cc1c(/C(F)=C/C2CCCCC2)nn(-c2ccc(Cl)cc2Cl)c1-c1ccc(Cl)cc1 |  |  | Active | Non-toxic |  |  |  |  |  |
